High-throughput results (PubChem BioAssay)
Hits are enriched below; roughly 0.77% of the tested compounds scored in any of these assays.
bIAP inh – intestinal alkaline phosphatase (bovine) inhibition; purified bovine IAP, CDP-star luminescence, 30 min; 190,000 tested, under 10 active; inhibition, % at 20 µM;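 active = over 50% inhibition of intestinal alkaline phosphatase at 20 µM in the single-dose screen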
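System: Purified bovine intestinal alkaline phosphatase (IAP) enzyme | Input: IAP diluted 1/65,000,000 in the well | Also added: CDP-star chemiluminescent phosphatase substrate, 30 µM final | Dosing: 20 µM single dose | Times: Enzyme reaction for 30 min at room temperature | Detection: Luminescence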
hIAP inh – blocks human intestinal alkaline phosphatase. P09923. purified IAP, CDP-Star luminescence, 30 min. inhibition, % at 10 µM. 0.12% of 330,000 active;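 active = inhibition reaching a set limit with compound at 10 µM in the primary screen, cut at about 35% in these data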;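 also: plate controls were DMSO wells with enzyme for no effect and no-enzyme buffer wells for full effect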
bIAP act – increases bovine intestinal alkaline phosphatase activity. purified bovine IAP, CDP-star luminescence, 30 min; hits give high values; fold of DMSO-control signal, blank-subtracted. 0.17% of 200,000 active. AID 1016. activation factor at 20 µM;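 active = activation factor of 2 or more at 20 µM, a signal rise over negative controls twice the positive control's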
mIAP block – blocks mouse intestinal alkaline phosphatase; 0.2% of 330,000 active; inhibition, % at 10 µM; purified mouse IAP, CDP-Star luminescence, 30 min;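 active = inhibition of at least 40% at 10 µM in the primary screen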;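 also: plate controls were DMSO with enzyme for no effect and no enzyme wells for full effect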
hIAP act – human IAP activation. purified human IAP, CDP-Star luminescence, 30 min; hits give high values; 1 = vehicle-only enzyme, 0 = enzyme-free background. activation factor at 10 µM. 0.16% of 330,000 active;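 active = activation factor of the enzyme at least 2-fold when tested at 20 µM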
mIAP act – increases mouse intestinal alkaline phosphatase activity; activation factor at 10 µM; 0.24% of 330,000 active; muIAP, CDP-Star luminescence, 30 min; hits give high values; 1 = vehicle-only enzyme signal, 0 = enzyme-free wells;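 active = activation factor of at least 2 at 20 µM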
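also added = chemiluminescent substrate CDP-Star | test system = mouse IAP enzyme | signal = chemiluminescence readout | compound = DMSO-dissolved test compounds | incubation = 30 min at room temperature | benchmarks = DMSO wells, no-enzyme wells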
hIAP act confirm – human IAP activation confirmation; shares compounds with hIAP act; purified IAP, CDP-Star luminescence, 30 min; hits give low values; activation (%Activity, negative = activation), % at 8.3 µM; 10% of 880 active; AID 434926;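 active = at least twofold enzyme activation in any of six single-dose repeats, which the averaged readout prints as negative percent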
* hit, by the source's call.

For Cn1nnnc1N=N/C(=N/Nc1ccccc1)c1ccccc1 the results were hIAP inh 46*, mIAP block 24, hIAP act 0.54, mIAP act 0.76 and hIAP act confirm 55.
For Cc1c(Cl)cccc1NC(=O)c1cc(-c2ccccc2O)n[nH]1 the results were bIAP inh 7, hIAP inh -101, bIAP act 0.9, mIAP block -8, hIAP act 2*, mIAP act 1.1 and hIAP act confirm 5.
For CN(Cc1ccccc1)C(=O)c1[nH]cnc1C(=O)Nc1nccs1 the results were hIAP inh -145, mIAP block 0, hIAP act 2.5*, mIAP act 1 and hIAP act confirm -141*.
Screening O=C(NCCCc1ccccc1)c1ccc(CS(=O)Cc2ccc(Cl)cc2)o1 (stereo not given) returned hIAP inh 39*, mIAP block 6, hIAP act 0.61, mIAP act 0.94 and hIAP act confirm -22.
Cc1c[n+](CC(=O)c2ccccc2)cs1 was read as hIAP inh -20, mIAP block 6, hIAP act 1.2 and mIAP act 0.94.
Screening Cc1cccc(NC(=S)NC2CCCC2)c1 returned bIAP inh -9, hIAP inh -5, bIAP act 1.1, mIAP block -14, hIAP act 1.1 and mIAP act 1.1.
`CC(NC(=O)Nc1ccc([N+](=O)[O-])cc1)C(c1ccccc1)N1CCOCC1` (stereo not given) gave bIAP inh -30, hIAP inh 2, bIAP act 1.3, mIAP block 2, hIAP act 0.98 and mIAP act 0.98.
For COc1ccc(CCNCc2ccc(OCc3ccc(Cl)nc3)c(OC)c2)cc1OC the results were bIAP inh -13, hIAP inh -15, bIAP act 1.1, mIAP block 6, hIAP act 1.2 and mIAP act 0.94.
`O=C(Nc1ccc([N+](=O)[O-])cc1Cl)c1cc(Cl)ccc1O` gave hIAP inh 0, mIAP block 2, hIAP act 1 and mIAP act 0.97.
For O=C(O)CNC(=O)c1ccc(NC(=O)/C(=C/c2ccccc2)NC(=O)c2ccccc2Br)cc1 the results were hIAP inh -3, mIAP block 1, hIAP act 1 and mIAP act 0.99.
`Oc1ccc(Br)cc1/C=N/NC(=S)NCCc1ccccc1` gave hIAP inh -6, mIAP block 7, hIAP act 1.1 and mIAP act 0.93.
For c1ccc(Cn2c(CNc3nc4ccccc4n3CCN3CCCCC3)nc3ccccc32)cc1 the results were bIAP inh 11, hIAP inh -93, bIAP act 0.9, mIAP block -59, hIAP act 1.9 and mIAP act 1.6.
CCOc1ccccc1CNC(=O)C1Cc2cc(S(=O)(=O)N3CCCCC3)ccc2N1C(C)=O (stereo not given) was read as hIAP inh -38, mIAP block -3, hIAP act 1.4 and mIAP act 1.
For O=C(NNC(=S)NC1CCCCC1)c1ccccc1Br the results were hIAP inh -101, mIAP block -3, hIAP act 2*, mIAP act 1 and hIAP act confirm -43*.
For CSCCC(NS(=O)(=O)c1ccccc1F)C(=O)NNC(=O)c1csc(N2CCOCC2)n1 (stereo not given) the results were hIAP inh -164, mIAP block 29, hIAP act 2.6*, mIAP act 0.71 and hIAP act confirm 72.
O=C(CNc1ccc(Br)cc1)c1ccc(Br)s1 was read as hIAP inh 28, mIAP block 10, hIAP act 0.72 and mIAP act 0.9.
Screening Cc1cccc(NC(=O)Cn2nc(C(F)(F)F)cc2C2CC2)c1 returned bIAP inh 19, hIAP inh 21, bIAP act 0.8, mIAP block 4, hIAP act 0.79 and mIAP act 0.96.
CCC(=O)OCCNc1cc(SCCC(=O)OC)c2nonc2c1[N+](=O)[O-] was read as bIAP inh 14, hIAP inh -4, bIAP act 0.9, mIAP block 12, hIAP act 1 and mIAP act 0.88.
CSc1nsc(SC)c1NC(=O)OCc1ccccc1 was read as bIAP inh 44, hIAP inh -8, bIAP act 0.6, mIAP block 3, hIAP act 1.1 and mIAP act 0.97.
